# Columns and labels:
# Histone deacetylase 8 = biological target: T1, Histone deacetylase 8 (Homo sapiens, UniProt Q9BY41); experiment: Inhibition of HDAC8 using fluorogenic Boc-Lys (acetyl)-AMC as substrate after 30 mins by fluorescence assay
# T1 sequence (Q9BY41 whole entry): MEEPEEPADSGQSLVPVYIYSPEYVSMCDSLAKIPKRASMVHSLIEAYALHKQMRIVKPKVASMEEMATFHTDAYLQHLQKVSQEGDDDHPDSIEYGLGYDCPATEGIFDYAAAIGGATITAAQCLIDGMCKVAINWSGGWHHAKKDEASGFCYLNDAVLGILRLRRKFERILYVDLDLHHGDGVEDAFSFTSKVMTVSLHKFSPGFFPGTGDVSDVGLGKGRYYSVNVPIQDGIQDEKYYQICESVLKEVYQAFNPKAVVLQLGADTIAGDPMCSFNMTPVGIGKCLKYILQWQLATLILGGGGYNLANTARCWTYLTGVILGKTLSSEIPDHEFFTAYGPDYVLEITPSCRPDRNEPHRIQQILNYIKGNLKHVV
# How it was run: (§1)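 Enzyme (HeLa nuclear extract or HDAC8, the latter expressed and purified in-house) preincubated 5 min with graded compound concentrations. Substrate added and run for 30 min at 37 °C, then stopped with a trypsin/TSA developer for 20 min at 37 °C. Fluorescence read at ex 390/em 460 nm. Inhibition was taken relative to control wells, IC50 by regression. Mean ± SD of ≥3 determinations.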
# HCT-116 = experiment: Antiproliferative activity against human HCT116 cells after 48 hrs by MTT assay; assay type: functional, cell-based; conditions: HCT-116, 48 h
# Histone deacetylase = experiment: Inhibition of HDAC in human HeLa cell nuclear extract using fluorogenic Boc-Lys (acetyl)-AMC as substrate after 30 mins fluorescence assay; assay type: protein assay; how it was run: as §1
# A549 = experiment: Antiproliferative activity against human A549 cells after 48 hrs by MTT assay; assay type: functional, cell-based; conditions: A549, 48 h
# MDA-MB-231 = experiment: Antiproliferative activity against human MDA-MB-231 cells after 48 hrs by MTT assay; assay type: functional, cell-based; conditions: MDA-MB-231, 48 h
Structure (SMILES),IC50 (Histone deacetylase 8),IC50 (HCT-116),IC50 (Histone deacetylase),IC50 (A549),IC50 (MDA-MB-231)
O=C(COc1ccc(C[C@H](NC(=O)CCc2ccccc2)C(=O)Nc2ccccc2)cc1)NO,151 nM,,,,
CC(C)(C)OC(=O)N[C@@H](Cc1ccc(OCC(=O)NO)cc1)C(=O)Nc1ccccc1,227 nM,,,,
N[C@@H](Cc1ccc(OCC(=O)NO)cc1)C(=O)Nc1ccccc1,467 nM,,,,
O=C(COc1ccc(C[C@H](NC(=O)OCc2ccccc2)C(=O)Nc2ccccc2)cc1)NO,197 nM,,,,
COc1ccc(NC(=O)[C@H](Cc2ccc(OCC(=O)NO)cc2)NC(=O)OCc2ccccc2)cc1,120 nM,,,,
O=C(COc1ccc(C[C@H](NC(=O)OCc2ccccc2)C(=O)Nc2cccc(Cl)c2)cc1)NO,213 nM,,,,
COc1ccc(NC(=O)[C@H](Cc2ccc(OCC(=O)NO)cc2)NC(=O)c2ccccc2)cc1,87 nM,1530 nM,358 nM,24000 nM,2980 nM
COc1ccc(NC(=O)[C@H](Cc2ccc(OCC(=O)NO)cc2)NC(=O)Cc2ccccc2)cc1,63 nM,> 100000 nM,1230 nM,> 100000 nM,22300 nM

# Other lines, results leading:
IC50 (Histone deacetylase 8),IC50 (HCT-116),IC50 (Histone deacetylase),IC50 (A549),IC50 (MDA-MB-231),Structure (SMILES)
90 nM,6240 nM,889 nM,54600 nM,6590 nM,COc1ccc(NC(=O)[C@H](Cc2ccc(OCC(=O)NO)cc2)NC(=O)CCc2ccccc2)cc1
86 nM,57300 nM,1320 nM,97200 nM,14300 nM,COc1ccc(NC(=O)[C@H](Cc2ccc(OCC(=O)NO)cc2)NC(=O)CCCc2ccccc2)cc1
1180 nM,,,,,COc1ccc(NC(=O)[C@H](Cc2ccc(OCC(=O)NO)cc2)NCc2ccccc2)cc1
660 nM,,,,,COc1ccc(NC(=O)[C@H](Cc2ccc(OCC(=O)NO)cc2)NCCc2ccccc2)cc1
922 nM,,,,,COc1ccc(NC(=O)[C@H](Cc2ccc(OCC(=O)NO)cc2)NCCCc2ccccc2)cc1
